Reference: ChEMBL document CHEMBL1122889, “Amino acid derived latent isocyanates: irreversible inactivation of porcine pancreatic elastase and human leukocyte elastase” (J Med Chem, 1985)

Experiments:
[1] = target: T1, Pancreatic elastase (Sus scrofa) (UniProt P08419+P00772); experiment: k3 value was evaluated for the inhibition of porcine pancreatic Elastase; assay type: protein assay
Outline: (§1)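 PPE, 9.0 × 10⁻⁶ M, incubated with inhibitor in acetonitrile in 50 mM phosphate pH 6.5 at 25 °C, at inhibitor:enzyme ratios of 20–150. Aliquots taken over time were assayed with Boc-L-Ala-p-nitrophenyl ester: 30 s preincubation, then absorbance change over 2 min at 347.5 nm. Controls contained acetonitrile. Kobs came from ln(Et/E0) vs time, two runs per concentration. Ki and k3 came from the double-reciprocal replot, and k3/Ki was computed.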

[2] = target: T1, Pancreatic elastase (Sus scrofa); experiment: k3/k1 ratio of the compound; assay type: protein assay; outline: as §1
Pancreatic elastase = Pancreatic elastase (Sus scrofa, UniProt P08419+P00772); experiment: Ki value was evaluated for the inhibition of porcine pancreatic elastase; assay type: protein assay; outline: as §1
[3] = target: T1, Pancreatic elastase (Sus scrofa); experiment: Percent inhibition against porcine pancreatic elastase; assay type: protein assay; conditions: concentration not given here
Outline: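 PPE, 4.50 × 10⁻⁶ M stock in phosphate buffer pH 6.5, was incubated at 25 °C for 20 min with inhibitor (2.50 × 10⁻³ M stock in acetonitrile). Remaining activity was assayed by adding Boc-L-alanyl-p-nitroanilide (2.22 × 10⁻² M stock).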

[4] = target: T2, Neutrophil elastase (Homo sapiens) (UniProt P08246); experiment: Percent inhibition against human leukocyte elastase; conditions: concentration not given here
T2 sequence (whole entry): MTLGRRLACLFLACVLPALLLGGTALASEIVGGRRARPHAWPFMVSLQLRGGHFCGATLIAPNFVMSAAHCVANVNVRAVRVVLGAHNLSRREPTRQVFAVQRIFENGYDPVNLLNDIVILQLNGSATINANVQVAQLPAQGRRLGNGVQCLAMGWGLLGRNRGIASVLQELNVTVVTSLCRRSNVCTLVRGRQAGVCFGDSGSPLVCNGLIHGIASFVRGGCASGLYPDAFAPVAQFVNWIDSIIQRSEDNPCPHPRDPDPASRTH
Outline: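 HLE, 1.53 × 10⁻⁴ M stock in Tris-HCl pH 7.5, was incubated with inhibitor for 20 min. Residual activity was assayed by adding succinyltrialanyl-p-nitroanilide (2.3 × 10⁻³ M stock in Tris buffer).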

[5] = target: T1, Pancreatic elastase (Sus scrofa); experiment: k3 value was evaluated for the inhibition of porcine pancreatic elastase; assay type: protein assay; outline: as §1
Neutrophil elastase = target: T3, Neutrophil elastase (Homo sapiens, UniProt P08246); experiment: Ki value was evaluated for the inhibition of human leukocyte elastase
T3 sequence (P08246 whole entry): T2 sequence (whole entry)
Outline: (§2)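 HLE, 1.6 × 10⁻⁷ M, in Tris-HCl buffer pH 8.0 at 25 °C. Inhibitor was dissolved in N-methylpyrrolidinone. Loss of activity was followed continuously with succinyl-L-trialanyl-p-nitroanilide at 410 nm as a pseudo-first-order reaction, and rate constants were found by the Tsou method. Ki and k3 were taken from the double-reciprocal replot 1/kobsd vs 1/[I].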

[6] = target: T2, Neutrophil elastase (Homo sapiens); experiment: k3 value was evaluated for the inhibition of human leukocyte elastase; outline: as §2

Compound | k3 [1] [min⁻¹] | Ki (Pancreatic elastase) [µM] | further results
CCCCNC(=O)n1cnc(C)c1 | 0.06 | 7230 | 
CCCC(N=C=O)C(=O)OC (centres undefined) |  |  | inhibition [3]: 98%; inhibition [4]: 100%
COC(=O)[C@H](CCSC)NC(=O)n1ccnc1 |  |  | inhibition [3]: 0%; inhibition [4]: 100%
CCCCCCCc1nccn1C(=O)NCCCC | 0.12 | 2410 | 
CCCCNC(=O)n1ccnc1C | 0.3 | 2410 | 
CCCCNC(=O)n1ccnc1CC | 0.12 | 470 | 
COC(=O)C(CCSC)N=C=O (centres undefined) |  |  | inhibition [3]: 27%; inhibition [4]: 100%

Second part, led by results:

k3 [1] [min⁻¹] | Ki (Pancreatic elastase) [µM] | Compound | further results
0.04 | 1170 | COC(=O)[C@H](CC(C)C)NC(=O)n1ccnc1 | k3/k1 [2]: 0.5 M⁻¹ s⁻¹
 | 1110 | COC(=O)[C@@H](NC(=O)n1ccnc1)C(C)C | k3 [5]: 0.183 min⁻¹; Ki (Neutrophil elastase): 1800 µM; k3 [6]: 20.8 min⁻¹
0.322 | 840 | CCC[C@H](NC(=O)n1ccnc1)C(=O)OC | Ki (Neutrophil elastase): 320 µM; k3 [6]: 9.6 min⁻¹
 | 1400 | CCCCNC(=O)n1ccnc1 | k3 [5]: 0.66 min⁻¹
0.255 | 1940 | CCCCC(NC(=O)n1ccnc1)C(=O)OC (centres undefined) | Ki (Neutrophil elastase): 1000 µM; k3 [6]: 10 min⁻¹
0.07 | 1220 | CCC(C)[C@H](NC(=O)n1ccnc1)C(=O)OC (some centres undefined) | k3/k1 [2]: 1 M⁻¹ s⁻¹
